Results as given in ChEMBL document CHEMBL3526139, “Clinical pharmacokinetics, metabolism, and drug-drug interaction of carfilzomib” (Drug Metab Dispos, 2013).

Tests used:
[1] = biological target: T1, Cytochrome P450 3A (Homo sapiens, UniProt P08684+P20815+Q9HB55+P24462); experiment: Time-dependent inhibition of CYP3A in human liver microsomes preincubated for 30 mins with carfilzomib by LC-MS/MS analysis; assay type: ADME; conditions: microsomes
How it was run: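 Pooled HLM (16 donors) given carfilzomib 0.01–10 µM in duplicate at 37°C with a 30-min preincubation before probe substrate was added. Substrate was set near Km (testosterone Km 100 µM; midazolam Km 3.8 µM). Protein was 0.1 mg/mL, or 0.05 mg/mL with midazolam. Metabolite formation was read by LC-MS/MS after 5 min and expressed relative to 0.5% acetonitrile controls to give IC50.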

[2] = biological target: T2, Cytochrome P450 2D6 (Homo sapiens, UniProt P10635); experiment: Inhibition of CYP2D6 in human liver microsomes using dextromethorphan as substrate after 5 mins by LC-MS/MS analysis; assay type: ADME
T2 sequence (P10635 whole entry): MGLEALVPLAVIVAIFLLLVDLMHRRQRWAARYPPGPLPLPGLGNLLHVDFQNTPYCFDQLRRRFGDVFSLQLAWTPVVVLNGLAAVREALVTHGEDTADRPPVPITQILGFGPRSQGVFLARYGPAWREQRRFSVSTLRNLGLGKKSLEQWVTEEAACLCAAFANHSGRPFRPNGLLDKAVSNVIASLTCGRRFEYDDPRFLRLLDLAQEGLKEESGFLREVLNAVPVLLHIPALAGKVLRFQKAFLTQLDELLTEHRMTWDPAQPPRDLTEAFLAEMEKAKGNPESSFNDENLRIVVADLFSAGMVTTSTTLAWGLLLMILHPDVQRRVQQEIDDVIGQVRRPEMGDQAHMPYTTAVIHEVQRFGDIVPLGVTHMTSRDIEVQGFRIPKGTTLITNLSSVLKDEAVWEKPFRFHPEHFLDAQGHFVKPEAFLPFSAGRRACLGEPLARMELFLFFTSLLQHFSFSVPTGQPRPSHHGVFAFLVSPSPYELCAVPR
How it was run: (§1)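 Pooled HLM from 16 donors were incubated at 37°C in duplicate with carfilzomib 0.01–10 µM and probe substrate at about its Km. Substrates were phenacetin, amodiaquine, diclofenac, S-mephenytoin, dextromethorphan, testosterone and midazolam. Protein was 0.1 mg/mL, or 0.05 mg/mL with midazolam. Reactions ran 5 min without preincubation, then were quenched with acetonitrile. Metabolites were measured by LC-MS/MS relative to 0.5% acetonitrile controls.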

[3] = biological target: T3, Cytochrome P450 2C8 (Homo sapiens, UniProt P10632); experiment: Drug metabolism in pooled human hepatocytes assessed as disapperance rate at 1 uM by LC-MS/MS analysis in presence of 30 uM CYP2C8 inhibitor montelukast; assay type: ADME, cell-based, Hepatocyte
T3 sequence (P10632 whole entry): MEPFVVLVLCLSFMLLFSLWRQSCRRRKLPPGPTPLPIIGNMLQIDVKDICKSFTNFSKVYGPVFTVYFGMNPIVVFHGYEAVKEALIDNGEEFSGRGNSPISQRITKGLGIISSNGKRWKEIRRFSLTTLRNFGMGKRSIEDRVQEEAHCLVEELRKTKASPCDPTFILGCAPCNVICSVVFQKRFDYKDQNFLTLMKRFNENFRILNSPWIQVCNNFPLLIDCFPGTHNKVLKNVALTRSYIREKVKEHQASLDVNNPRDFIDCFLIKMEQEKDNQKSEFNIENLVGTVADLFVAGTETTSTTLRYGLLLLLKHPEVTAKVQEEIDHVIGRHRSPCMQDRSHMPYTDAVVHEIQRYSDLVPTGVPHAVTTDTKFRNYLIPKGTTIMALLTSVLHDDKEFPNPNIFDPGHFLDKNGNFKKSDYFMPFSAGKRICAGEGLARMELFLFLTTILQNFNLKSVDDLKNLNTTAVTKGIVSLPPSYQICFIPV
How it was run: (§2)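 Pooled human hepatocytes in suspension (~0.5 x 10^6 viable cells/mL) were incubated with 1 µM carfilzomib at 37°C under 5% CO2, with or without isoform-selective CYP chemical inhibitors. Reactions were quenched with acetonitrile at 0, 15, 30, 60 and 120 min. Carfilzomib was quantified by non-validated LC-MS/MS after protein precipitation.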

[4] = tested on: CYP3A; experiment: Decrease in CYP3A gene expression in human hepatocytes at 2.5 uM after 3 days by qPCR analysis; assay type: ADME, cell-based, Hepatocyte
How it was run: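 Hepatocytes were treated 3 days with carfilzomib (0.1–2.5 µM) or 0.08% DMSO, renewed daily. CYP3A mRNA was measured in 3 donors and CYP1A2 mRNA in one additional donor, both by qPCR. Values are triplicate means relative to DMSO.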

[5] = biological target: T2, Cytochrome P450 2D6; experiment: Drug metabolism in pooled human hepatocytes assessed as disapperance rate at 1 uM by LC-MS/MS analysis in presence of 10 uM CYP2D6 inhibitor quinidine; assay type: ADME, cell-based, Hepatocyte; how it was run: as §2
[6] = tested on: Hepatocyte; experiment: Cytotoxicity against human hepatocytes assessed as cell viability by MTT assay; assay type: cell-based
How it was run: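 MTT viability assay in cultured human hepatocytes from 3 donors after 3 days of carfilzomib exposure (0.1, 0.5, 2.5 µM) with daily medium and compound renewal. Solvent control was 0.08% DMSO.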

[7] = biological target: T4, Cytochrome P450 2C9 (Homo sapiens, UniProt P11712); experiment: Drug metabolism in pooled human hepatocytes assessed as disapperance rate at 1 uM by LC-MS/MS analysis in presence of 10 uM CYP2C9 inhibitor sulfaphenazole
Target sequence in this assay (P11712 whole entry, looked up): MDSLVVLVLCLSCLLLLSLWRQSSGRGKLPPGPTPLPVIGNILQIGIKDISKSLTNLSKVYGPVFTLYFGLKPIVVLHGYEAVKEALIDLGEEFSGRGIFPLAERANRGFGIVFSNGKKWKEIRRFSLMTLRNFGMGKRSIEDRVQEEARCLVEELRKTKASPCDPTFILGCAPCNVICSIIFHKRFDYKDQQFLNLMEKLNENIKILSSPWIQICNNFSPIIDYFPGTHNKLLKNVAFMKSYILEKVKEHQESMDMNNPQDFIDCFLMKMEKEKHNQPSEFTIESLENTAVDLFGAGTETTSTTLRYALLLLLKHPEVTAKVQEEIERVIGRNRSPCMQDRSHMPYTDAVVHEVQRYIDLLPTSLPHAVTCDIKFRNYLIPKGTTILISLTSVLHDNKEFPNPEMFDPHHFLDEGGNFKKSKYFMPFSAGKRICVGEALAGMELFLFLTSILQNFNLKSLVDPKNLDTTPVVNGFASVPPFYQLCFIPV

[8] = biological target: T4, Cytochrome P450 2C9; experiment: Inhibition of CYP2C9 in human liver microsomes using diclofenac as substrate after 5 mins by LC-MS/MS analysis; assay type: ADME; how it was run: as §1
Target sequence in this assay (P11712 whole entry): as the sequence (P11712 whole entry, looked up) above

[9] = biological target: T1, Cytochrome P450 3A; experiment: Time-dependent inhibition of CYP3A in human liver microsomes assessed as midazolam 1'-hydroxylation using midazolam as substrate measured after 25-fold diution by LC-MS/MS analysis in presence of NADPH; assay type: ADME
How it was run: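 Pooled HLM (16 donors, mixed gender) preincubated in duplicate with carfilzomib 0, 0.5, 1, 3, 5 and 8 µM plus NADPH-generating system (1 mM NADP, 5 mM glucose-6-phosphate, 1 unit/mL G6PDH) for 0–30 min. Microsomal protein in preincubation: 2.5 mg/mL (testosterone) or 1.25 mg/mL (midazolam). Aliquots then diluted 25-fold into 50 mM potassium phosphate, 3 mM MgCl2, 1 mM EDTA, pH 7.4. Residual activity measured over 5 min with testosterone 200 µM or midazolam 40 µM plus NADPH-generating mixture, 37°C. KI and kinact derived.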

[10] = Drug metabolism in pooled human hepatocytes assessed as disapperance rate at 1 uM by LC-MS/MS analysis; assay type: ADME, cell-based, Hepatocyte; how it was run: as §2
[11] = Drug excretion in urine of iv dosed human patient with relapsed and refractory hematological malignancies assessed as morpholino-hPhe metabolite formation administered on days 1, 2, 8, 9, 15 and 16 of 28-day cycle over 2 to 10 mins by LC-MS/MS analysis; assay type: ADME, organism-based; conditions: in vivo
[12] = biological target: T1, Cytochrome P450 3A; experiment: Time-dependent inhibition of CYP3A in human liver microsomes assessed as midazolam 1'-hydroxylation using midazolam as substrate by LC-MS/MS analysis in presence of NADPH; assay type: ADME
How it was run: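 HLM (1.25 mg/mL for midazolam) were preincubated in duplicate with carfilzomib 0, 0.5, 1, 3, 5, 8 µM plus an NADPH-generating system for 0–30 min. Mixtures were diluted 25-fold into pH 7.4 phosphate/MgCl2/EDTA buffer containing midazolam 40 µM and NADPH system for 5 min. Residual activity by LC-MS/MS gave KI and kinact.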

[13] = tested on: Plasma; experiment: Drug metabolism in plasma of iv dosed human patient with relapsed and refractory hematological malignancies assessed as morpholino-hPhe metabolite formation administered on days 1, 2, 8, 9, 15 and 16 of 28-day cycle over 2 to 10 mins by LC-MS/MS analysis; assay type: ADME, organism-based; conditions: in vivo
[14] = biological target: CYP3A (Homo sapiens, UniProt P08684+P20815+P24462+Q9HB55); experiment: Time-dependent inhibition of CYP3A in human liver microsomes assessed as testosterone 6-hydroxylation using testosterone as substrate by LC-MS/MS analysis; assay type: ADME; conditions: probe testosterone (6-hydroxylation)
How it was run: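 Pooled HLM (16 donors, mixed sex), 37°C, duplicate. IC50: carfilzomib 0.01–10 µM preincubated 30 min, then testosterone near Km (100 µM) at 0.1 mg/mL protein, 5 min, LC-MS/MS, relative to 0.5% acetonitrile control. KI/kinact: 0–8 µM preincubated 0–30 min with 2.5 mg/mL HLM plus NADPH-generating system, diluted 25-fold, testosterone 200 µM for 5 min.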

With `CC(C)C[C@H](NC(=O)[C@H](CCc1ccccc1)NC(=O)CN1CCOCC1)C(=O)N[C@@H](Cc1ccccc1)C(=O)N[C@@H](CC(C)C)C(=O)[C@@]1(C)CO1` [CARFILZOMIB] the “inhibition (INH)” value [1] was “Dose-dependent effect”, the IC50 [2] was over 10 µM and the Drug metabolism [3] was 0.014 min⁻¹. For the same molecule, the inhibition at 72 h, 2.5 µM [4] was over 95%, the Drug metabolism [5] was 0.013 min⁻¹ and the Activity [6] was “Non-toxic”. For the same molecule, the Drug metabolism [7] was 0.0073 min⁻¹, the IC50 [8] was over 10 µM and the “inhibition (INH)” value [9] was “Active”. For the same molecule, the Drug metabolism [10] was 0.015 min⁻¹, the Drug excretion [11] was “metabolite_detected” and the “inhibition (INH)” value [12] was “Active”. The Drug metabolism [13] was “metabolite_detected”, the Ki [14] was 11 µM and the kinact [14] was 0.00167 s⁻¹.
